Molecules are shown by their SMILES. Activity calls are given as the source filed them. The rule behind the calls is not given here.

This passage reports Activity results from ChEMBL document CHEMBL1150296, “Synthesis and DNA cleaving activity of water-soluble non-conjugated thienyl tetraynes” (Bioorg Med Chem, 2008).

Assay [1] has as its system Escherichia coli. Briefly: Effect on DNA cleavage in ampicillin resistant Escherichia coli DH5alpha transformed pBluescript 2 KS+ DNA assessed as number of colonies at 1 mM after 15 hrs by transformation assay. A digest of the protocol:
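Plasmid DNA (2.0 µg) exposed to tetrayne at 1.0 mM (final DMSO 3.0%) at 37 °C, recovered by ethanol precipitation, redissolved in water and heated 60 °C for 10 min. Heat-shock transformation of competent E. coli (DH5a or JM109) at 42 °C for 1 min, 1 h recovery in LB at 37 °C, plating on ampicillin (100 mg/L) LB agar, 37 °C for 15 h; colonies counted.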

Assay [2] relates to Escherichia coli. The experiment in a line: Induction of Escherichia coli pBluescript 2 KS+ DNA cleavage by gel electrophoresis. A digest of the protocol: (§1)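 pBluescript II KS+ (2.0 µg) incubated overnight at 37 °C with tetrayne in 20 µL, final DMSO 3.0%. Level 1.0 mM; 0.1, 0.3, 0.6 mM also run for the dose series. DNA ethanol-precipitated, redissolved, held 60 °C 10 min then 37 °C 30 min, run on 0.7% agarose; ethidium bromide stain, UV imaging of supercoiled, nicked and linear forms.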

Assay [3] deals with Escherichia coli. Briefly: Induction of Escherichia coli pBluescript 2 KS+ DNA cleavage assessed as formation of burst star shaped architecture at 1 mM by atomic force microscopy. A digest of the protocol:
(§2)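 Plasmid exposed to tetrayne (1.0 mM, 37 °C, 6 h), ethanol-precipitated, pellet taken up in water. Sample spotted on flat mica for 1 min at room temperature, excess water blown off with air, then single DNA molecule shapes imaged by atomic force microscopy.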

The test system of assay [4] is Escherichia coli. Briefly: Induction of Escherichia coli pBluescript 2 KS+ DNA cleavage assessed as increase in nicked form 2 at 1 mM by gel electrophoresis. The method, boiled down:
as §1

Assay [5] concerns Escherichia coli. Briefly: Induction of Escherichia coli pBluescript 2 KS+ DNA cleavage assessed as increase in form 3 at 1 mM by gel electrophoresis. The method, boiled down: as §1
In assay [6] the test system is Escherichia coli. Briefly: Induction of Escherichia coli pBluescript 2 KS+ DNA cleavage assessed as linear form 3 at 1 mM by atomic force microscopy. The method, boiled down: as §2
Assay [7] concerns Escherichia coli. Briefly: Induction of Escherichia coli pBluescript 2 KS+ DNA cleavage assessed as decrease in form 1 at 1 mM by gel electrophoresis. A digest of the protocol: as §1

For `CN(C)C`, the Activity in the assay on Escherichia coli [1] was more than 1000.

As to `COCc1ccccc1C#CC#Cc1cc(CN(C)C)sc1C(=O)C#CC#CC(C)(C)C`, the results for the Activity entry with Escherichia coli [2] and with Escherichia coli [1] were “Dose-dependent effect” and 8, respectively. In addition, the outcome with Escherichia coli [3], with Escherichia coli [4], with Escherichia coli [5], with Escherichia coli [6] and in the assay on Escherichia coli [7] was Active.

As to `COCc1ccccc1C#CC#Cc1cc(C(=O)O)sc1C(=O)C#CC#CC(C)(C)C`, the Activity in the assay on Escherichia coli [1] was more than 1000.

On to `COCc1ccccc1C#CC#Cc1cc(C(=O)O)sc1C(O)C#CC#CC(C)(C)C` (stereo unspecified), for which the Activity in the assay on Escherichia coli [1] was more than 1000.

As for `COCc1ccccc1C#CC#Cc1cc(CN(C)C)sc1C(O)C#CC#CC(C)(C)C` (stereo unspecified), in the assay with Escherichia coli [1], the Activity is more than 1000.
